This is a sample that favours compounds with a hit; in the whole collection about 3.5% have one here.
MrgX1 ag – agonists of human MrgX1 receptor, primary screen, HEK293 cells, Fluo-4 calcium flux; Mas-related G-protein coupled receptor member X1 (Homo sapiens), Q96LB2; Fluo-4 calcium fluorescence, agonist mode; stronger effect = higher value; B-score at 10 µM; 310,000 tested, 0.44% active; AID 588627, 2011;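 active = calcium response B-score plate-corrected fluorescence ratio at least 3 library SD, with starting fluorescence B-score inside 5 SD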
Target sequence (Q96LB2 whole entry, looked up): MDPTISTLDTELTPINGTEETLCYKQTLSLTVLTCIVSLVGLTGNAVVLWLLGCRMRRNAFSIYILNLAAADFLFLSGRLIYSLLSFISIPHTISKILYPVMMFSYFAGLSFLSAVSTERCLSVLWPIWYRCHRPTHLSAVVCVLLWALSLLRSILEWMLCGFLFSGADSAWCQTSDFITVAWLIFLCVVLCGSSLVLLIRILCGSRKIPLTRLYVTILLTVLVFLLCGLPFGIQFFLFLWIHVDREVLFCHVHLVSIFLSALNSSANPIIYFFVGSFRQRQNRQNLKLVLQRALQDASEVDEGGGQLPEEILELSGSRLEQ
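Test system: Stable human MrgX1 HEK293 cell line | Schedule: Overnight plating before 1 h dye loading | Read-out basis: Baseline-normalised fluorescence change ratio, B-scored | Detection: Kinetic calcium dye fluorescence, Fluo-4 NW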
RGS4 pot – RGS4 potentiators or activators, primary screen, cell-based, HEK293 M3R inducible RGS4, calcium flux | 310,000 tested, 0.92% active | AID 463111, 2010 | carbachol calcium flux Fluo4; stronger effect = lower value | B-score at 10 µM;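 active = B-score of the integrated calcium signal more than 4 SD below the library mean, with starting fluorescence not abnormally high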;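 note: negative B-score means reduced calcium response which marks RGS4 activation or potentiation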
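Material: M3R-expressing HEK293 line, RGS4 induced by doxycycline | Schedule: Overnight RGS4 induction, 30 min dye load 37 °C, 20 min compound RT | Measured by: Fluo4 fluorescence kinetic imaging of calcium | Read-out: Integrated calcium ratio converted to B score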
RGS4 block – RGS4 inhibitors, primary screen, cell-based, HEK293 M3R inducible RGS4, calcium flux; Regulator of G-protein signaling 4 (Homo sapiens), P49798; B-score at 10 µM; 310,000 tested, 0.45% active; Fluo-4 calcium flux; stronger effect = higher value; triggered by carbachol at its EC20;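 active = B-score, a plate-corrected calcium signal, over three deviations above library mean, with baseline fluorescence within five deviations of library mean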;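 note: RGS4 expression induced by doxycycline in cells with stable M3 receptor; B-score is computed from the integrated fluorescence ratio over baseline after carbachol; higher B-score means a larger calcium signal and so more RGS4 inhibition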
Target sequence (P49798 whole entry, looked up): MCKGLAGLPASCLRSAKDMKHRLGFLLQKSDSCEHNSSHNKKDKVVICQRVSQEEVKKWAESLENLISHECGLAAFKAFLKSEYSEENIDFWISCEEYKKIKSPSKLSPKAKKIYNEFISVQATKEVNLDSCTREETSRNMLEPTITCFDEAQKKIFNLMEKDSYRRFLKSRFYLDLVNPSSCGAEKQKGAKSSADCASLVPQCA
MrgX1 allo act – positive allosteric modulators of MrgX1, primary screen, HEK293 cells, Fluo-4 calcium flux; Mas-related G-protein coupled receptor member X1 (Homo sapiens), Q96LB2; FDSS; stronger effect = higher value; B-score at 10 µM; 310,000 tested, 0.63% active;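 active = plate-corrected calcium response at least 3 library SD above typical, normal starting fluorescence, not activating the receptor alone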;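 note: compound read alongside a low EC10 to EC30 dose of BAM8-22 agonist; peak minus trough fluorescence over baseline measured at the second addition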
MrgX1 antag – antagonists of human MrgX1 receptor, primary screen, HEK293 cells, Fluo-4 calcium flux. Mas-related G-protein coupled receptor member X1 (Homo sapiens), Q96LB2. BAM8-22 antagonism; stronger effect = lower value. B-score at 10 µM. 310,000 tested, 1.3% active;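 active = calcium-response B-score plate-corrected more than 3 library SD below zero, starting fluorescence within 5 deviations, no agonist response on first addition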;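 note: peak minus trough fluorescence over baseline after final BAM8-22 challenge near maximal dose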
MrgX1 allo conf – MrgX1 positive allosteric modulators, duplicate retest, confirmation, HEK293 cells, Fluo-4 calcium flux. shares compounds with MrgX1 allo act. Fluo-4 calcium fluorescence, FDSS. activation (ratio percentage), % at 10 µM. 1,200 tested, 13% active. AID 602413, 2012;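 active = ratio at least 3 SD above the weak peptide control, stable starting fluorescence, no direct agonism earlier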;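 note: compound followed by low BAM8-22 agonist challenge near EC20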
HEK293 Ca flux – nonspecific calcium signal in parental HEK293, confirmation, counter-screen for MrgX1 antagonist project, parental HEK293 cells, Fluo-4 calcium flux | shares compounds with MrgX1 antag | Fluo-4 calcium fluorescence, FDSS | fluorescence ratio F(max-min)/F0 at 10 µM | 4,000 tested, 2% active | AID 624111, 2012;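 active = duplicate-averaged calcium fluorescence ratio at least three times the standard deviation of buffer wells, a nonspecific response in parental cells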
HEK293 Ca counter – calcium response in parental HEK293 cells, primary screen, counter-screen for MrgX1 allosteric activator project, cell-based, Fluo-4 calcium flux, duplicate; shares compounds with MrgX1 antag; Fluo-4 fluorescence ratio; stronger effect = higher value; fluorescence ratio F(max-min)/F0 at 10 µM; 4,000 tested, 0.4% active; AID 624114, 2012;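 active = calcium fluorescence ratio, averaged over duplicates, at least 3 SD of the buffer-well ratio, meaning a nonspecific response in receptor-free cells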;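 note: untransfected parental HEK293 lacking MrgX1 used as counterscreen for MrgX1 allosteric activators; fluorescence change taken during the second addition on a kinetic imager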
HEK293 Ca cntr2 – calcium response in parental HEK293 cells, primary screen, counter-screen for MrgX1 agonist project, cell-based, Fluo-4 calcium flux, duplicate, agonist mode. shares compounds with MrgX1 antag. Fluo-4 calcium fluorescence (FDSS); stronger effect = higher value. fluorescence ratio F(max-min)/F0 at 10 µM. 4,000 tested, 8.7% active. AID 624115, 2012;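 active = calcium fluorescence ratio at least three times the spread of buffer wells, meaning a non-specific response in parental cells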
Numbers stand for hits; i = inactive; nt = not tested or not shown.

SMILES	MrgX1 ag	RGS4 pot	RGS4 block	MrgX1 allo act	MrgX1 antag	MrgX1 allo conf	HEK293 Ca flux	HEK293 Ca counter	HEK293 Ca cntr2
Cn1nc(C(=O)NCc2ccccc2)c2ccccc2c1=O	i	i	i	i	i	nt	nt	nt	nt
Cc1nn(Cc2ccccc2Cl)c2sc(C(=O)Nc3nccs3)cc12	i	i	i	i	i	nt	nt	nt	nt
c1ccc(Sc2ncnc3ccccc23)cc1	i	i	i	18	i	28%	i	i	i
COc1cccc(CN2CCN(Cc3nc(C(C)C)cs3)CC2CCO)c1 (stereo not given)	i	i	i	i	i	nt	nt	nt	nt
CSc1c(CC(=O)Nc2ccccc2C(F)(F)F)n(Cc2ccccc2)c2ccccc12	i	i	i	i	i	nt	nt	nt	nt
O=C(Cn1nnc2ccccc21)NCc1ccccc1	i	i	i	7.2	i	i	i	i	i
Cc1c(NC(=O)Nc2cccc(C#N)c2)c(=O)n(-c2ccccc2)n1C	i	i	i	i	i	nt	nt	nt	nt
CCN=C(NCC)SC1CC(=O)N(c2ccc(F)cc2)C1=O (stereo not given)	i	i	i	i	i	nt	nt	nt	nt
COc1ccc([N+](=O)[O-])cc1N(CC(=O)N1CCN(Cc2ccccc2)CC1)S(C)(=O)=O	i	i	i	i	i	nt	nt	nt	nt
COc1cc(/C=C(/C#N)C(=O)NCc2ccccc2)cc(OC)c1OC	i	i	i	35.5	i	i	i	i	i
CCOC(=O)c1sc(=NC(=O)COc2ccccc2)n(C)c1C	i	i	i	11	i	i	i	i	i
COc1cc(/C=N/n2c(C)nc3ccccc3c2=O)cc(OC)c1O	i	i	i	i	i	nt	nt	nt	nt
C=CCn1c(SCC(=O)Nc2sccc2C(N)=O)nc2sc(CC)cc2c1=O	i	i	i	i	i	nt	nt	nt	nt
CC(C)=CCc1c(C)nc2ccccc2c1C(=O)O	i	i	i	11	i	i	i	i	i
Cc1cccc(N=C2NC(=O)/C(=C3/C(=O)N(C)c4ccccc43)S2)c1C	i	i	i	7.3	i	i	i	i	i
CCCn1c(N)c(N(CCOC)C(=O)c2ccc(-c3ccc(Cl)cc3)o2)c(=O)[nH]c1=O	i	i	i	i	i	nt	nt	nt	nt
Cc1ccccc1-c1nnc(SCC(=O)N2CCCC2)o1	i	i	i	i	i	nt	nt	nt	nt
CC1CCCC(NC(=O)CN2C(=O)c3cccnc3Oc3ccc(Cl)cc32)C1C (stereo not given)	i	i	i	11	i	i	i	i	77.8
CCCC(=O)Nc1ccc(Cc2ccc(NC(=O)CCC)c(C(=O)O)c2)cc1C(=O)O	i	i	i	i	i	nt	nt	nt	nt
O=C(C1CCC(C(=O)N2CCc3ccccc32)CC1)N1CCc2ccccc21 (stereo not given)	i	i	i	i	i	nt	nt	nt	nt
COC(=O)c1ccc(OCCCCN2CC(C)OC(C)C2)cc1 (stereo not given)	i	i	i	10	i	i	i	i	i
O=C(CC1SCCNC1=O)Nc1ccc(F)c(Cl)c1 (stereo not given)	i	i	i	9.9	i	i	i	i	i
CCCCCCOc1ccc(/C(C)=N/NC2=NCCN2)cc1[N+](=O)[O-]	i	i	i	i	i	nt	nt	nt	nt
O=c1oc(-c2ccccc2)nc2sc3c(c12)CCCC3	i	i	i	13	i	i	i	i	i
CC(=O)c1cccc(NC(=O)CCn2c(=O)oc3ccccc32)c1	i	i	i	i	i	nt	nt	nt	nt
SMILES	MrgX1 ag	RGS4 pot	RGS4 block	MrgX1 allo act	MrgX1 antag	MrgX1 allo conf	HEK293 Ca flux	HEK293 Ca counter	HEK293 Ca cntr2
COc1ccc(NC(=O)CCN2CCOCC2)c(OC)c1	i	i	i	i	i	nt	nt	nt	nt
CC1CCc2c(cnc3ncnn23)C1 (stereo not given)	i	i	i	i	i	nt	nt	nt	nt
Nn1c(SCC(=O)Nc2cccc(S(N)(=O)=O)c2)nnc1C1CC1	i	i	i	7.8	i	i	i	i	i
COc1ccc2c(c1)cc(C)c1nnc(SCC(=O)N(C)c3nc(-c4ccccc4)cs3)n12	i	i	i	20	i	i	i	i	i
O=C(O)C1CC=CCC1C(=O)Nc1ccc(N2CCN(Cc3ccccc3)CC2)cc1 (stereo not given)	i	i	i	7.4	i	i	i	i	i
CCCn1c2c(c(O)c(C(=O)Nc3nccs3)c1=O)CCCC2	i	i	i	i	i	nt	nt	nt	nt
COn1c(SC2CCCCC2)nc2ccccc2c1=O	i	i	i	29	i	49%	i	i	i
Cc1cc(C(=O)NNc2c(Cl)cccc2Cl)n(C(C)(C)C)n1	i	i	i	i	i	nt	nt	nt	nt
CSc1cccc(NC(=S)NCCCN2CCN(c3ccc(F)cc3)CC2)c1	i	i	i	i	i	nt	nt	nt	nt
O=C(O)CSc1ncnc2scc(-c3ccc(Br)cc3)c12	i	i	i	10	i	i	i	i	i
Cc1ccn2c(Nc3ccccc3C)c(-c3ccccn3)nc2c1	i	i	i	9.1	i	i	i	i	i
COc1ccccc1NC(=O)c1ccccc1NS(C)(=O)=O	i	i	i	11	i	i	i	i	i
Cc1ccc(CN2CCSc3ccc(C(=O)NC4CCCC4)cc32)cc1	i	i	i	9.4	i	i	i	i	i
CCC1(C)Cc2ccccc2-c2nc(NCCO)n(-c3ccccc3)c(=O)c21 (stereo not given)	i	i	i	7.7	i	i	i	i	i
Cc1ccccc1NC(=O)C12CC3CCC1(C)C3(C)CO2 (stereo not given)	i	i	i	6.87	i	i	i	i	i
COCCNC(=O)c1ccccc1NC(=O)CCSc1ccccc1	i	i	i	i	i	nt	nt	nt	nt
O=C(NCCc1cn2ccccc2n1)c1cc(COc2ccc3ncccc3c2)on1	i	i	i	8.93	i	5.7%	i	i	i
COc1ccc(/C=C(\NC(=O)c2ccc(OC)cc2)C(=O)N2CCCCC2)cc1	i	i	i	i	i	nt	nt	nt	nt

Compound activity as filed in PubChem.
